PfHsp90 set2 – reduces growth (ATP signal) of yeast expressing P. falciparum Hsp90; S. cerevisiae expressing PfHsp90, BacTiter-Glo ATP, 48 h; yeast lacking PDR1 and PDR3 efflux regulators; inhibition, % at 9.4 µM; actives 0.32% (n = 310,000);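 active = every replicate shows inhibition above about 80%, whatever the replicate mean, limit read from the data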;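 also: 0% = DMSO neutral controls and 100% = 20 µM radicicol positive controls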
SKKanGAS inh – SKKanGAS growth inhibition; S. pyogenes SKKanGAS, kanamycin growth, BacTiter-Glo, 6 h; inhibition, % at 7.5 µM; actives 1.3% (n = 300,000); AID 1662;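 active = mean replicate score, as percent of positive control median, at least 50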;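 also: strain carries kanamycin resistance gene driven by streptokinase promoter and grows in 40 µg/ml kanamycin; loss of luminescence reflects streptokinase promoter inhibition or plain growth inhibition; 0% = median of DMSO wells and 100% = positive control at its reference dose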
CSC inhib – cancer stem cell inhibition; cancer stem cell-like cells viability, luminescence; actives 1.1% (n = 300,000); inhibition, % at 7.5 µM; in the data active = inhibition above about 75%; tested in HMLE shEcad cells
FN deposit inh – fibronectin deposition inhibition; AH1F fibroblasts, Alexa488-fibronectin deposition fluorescence, overnight; inhibition, % at 12.6 µM; actives 0.086% (n = 350,000); AID 743247;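 active = mean inhibition across replicates of 30% or more, regardless of how many single replicates reach that level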;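 also: positive control wells lacked labelled fibronectin entirely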
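Assay system: AH1F fibroblasts assembling fluorescent fibronectin matrix; Amount: 10000 AH1F cells per well; Buffer or medium: DMEM, 2% serum; Probe or stimulus: Alexa488-fibronectin, 24 nM final in well; Doses: single compound dose, delivered by pin transfer; Incubation: 1 h adhesion, overnight exposure; Measured by: fluorescence 485/525 nm; Read-out: fibronectin deposition inhibition.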
Rtt109 Vps75 – blocks Candida albicans Rtt109/Vps75 acetyltransferase activity | Q5AAJ8 | purified Rtt109/Vps75, ThioGlo CoA-SH fluorescence, 4 h | inhibition, % at 34.9 µM | actives 0.16% (n = 330,000) | AID 540336;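 active = inhibition of at least 50% in every replicate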
Target sequence (Q5AAJ8 whole entry, looked up): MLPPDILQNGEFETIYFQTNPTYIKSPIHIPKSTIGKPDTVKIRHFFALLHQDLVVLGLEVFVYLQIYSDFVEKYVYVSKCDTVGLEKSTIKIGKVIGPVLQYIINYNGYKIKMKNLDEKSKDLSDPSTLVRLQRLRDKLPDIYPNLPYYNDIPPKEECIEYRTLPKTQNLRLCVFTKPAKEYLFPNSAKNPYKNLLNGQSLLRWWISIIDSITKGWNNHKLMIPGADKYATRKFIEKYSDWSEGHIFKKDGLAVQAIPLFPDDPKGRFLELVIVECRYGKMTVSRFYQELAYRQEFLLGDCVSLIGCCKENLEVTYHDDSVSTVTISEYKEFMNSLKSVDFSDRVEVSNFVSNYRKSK
PglD DTNB – blocks C. jejuni PglD acetyltransferase activity | purified PglD enzyme, DTNB colorimetric CoA detection | actives 0.098% (n = 360,000) | inhibition, % at 12.5 µM; in the data active = inhibition above about 16%, passing the limit was not always enough
Active calls of the source: *. A selection: hits, their analogues and other compounds. The true share with any hit is near 1.7%.

For Cc1ccccc1-n1sc2cc(F)ccc2c1=O the results were CSC inhib 57.2, FN deposit inh 39.7*, Rtt109 Vps75 101.8* and PglD DTNB 4.9.
`COc1ccc(S(=O)(=O)Nc2ccc3c(c2)CC(=O)N([C@@H](C)CO)C[C@@H](C)[C@H](CN(C)Cc2ccc(C(=O)Nc4ccccc4N)cc2)O3)cc1` gave FN deposit inh -2.5.
Cc1ccc(SC/C(O)=C(\C#N)c2nc3ccccc3s2)cc1 was read as PfHsp90 set2 -2.6, SKKanGAS inh 76.6*, CSC inhib 36.7, Rtt109 Vps75 13.2 and PglD DTNB 1.6.
O=c1[nH]c(=O)n(C2C[C@H](O)[C@@H](CO)O2)cc1C(F)(F)F (some centres undefined) was read as PfHsp90 set2 -9.9, CSC inhib 75.7*, FN deposit inh 3.9, Rtt109 Vps75 -0.2 and PglD DTNB 1.6.
COCC(=O)N1[C@@H](CO)[C@H](c2ccc(-c3ccccc3)cc2)C12CN(C(C)=O)C2 was read as FN deposit inh -1.0.
NC(=O)C1=C[C@H](c2coc3ccccc3c2=O)C[C@H](OCCCCO)O1 was read as PfHsp90 set2 9.8, SKKanGAS inh 3.7, CSC inhib -1.6, FN deposit inh 33.2*, Rtt109 Vps75 -4.9 and PglD DTNB -1.3.
Screening Cc1ccc(S(=O)(=O)Nc2ccc3c(c2)C(=O)N([C@H](C)CO)C[C@@H](C)[C@@H](CN(C)S(=O)(=O)c2cccs2)O3)cc1 returned PglD DTNB 0.2.
For COc1ccccc1C(CCNCc1ccc(N(C)C)cc1)c1ccc(OC(C)C)cc1 (centres undefined) the results were PfHsp90 set2 11.8, SKKanGAS inh 1.8, CSC inhib 103.0*, FN deposit inh -2.0, Rtt109 Vps75 -0.3 and PglD DTNB 2.1.
CCn1nc(C(=O)N[C@@H](CCSC)c2nc3ccccc3[nH]2)c2ccccc2c1=O was read as PfHsp90 set2 11.6, SKKanGAS inh 0.4, CSC inhib -13.7 and Rtt109 Vps75 14.4.
Nc1c(Cl)ncnc1N/N=C/c1ccccn1 was read as CSC inhib 102.0* and FN deposit inh 2.4.
For CC(C)NC(=O)N1[C@@H]2CNC[C@H]1C2c1ccc(-c2ccc(C#N)cc2)cc1 (some centres undefined) the results were FN deposit inh -2.6.
Screening O=C(Nc1cc(S(=O)(=O)Nc2ccc(Cl)cc2)ccc1O)c1ccc(S(=O)(=O)N2CCCCCC2)cc1 returned PfHsp90 set2 -0.4, SKKanGAS inh 13.3, CSC inhib 17.8, FN deposit inh -10.0, Rtt109 Vps75 -3.1 and PglD DTNB -2.1.
`O=C(CN(c1ccc(Cl)c(C(F)(F)F)c1)S(=O)(=O)c1ccccc1)N/N=C/c1cccc2c1OCCO2` gave PfHsp90 set2 -15.9, SKKanGAS inh 54.2*, CSC inhib 9.7 and Rtt109 Vps75 -9.7.
Cc1ccc(NC(=S)Nc2ccc(C(C)C)cc2)cc1S(=O)(=O)N1CCCCCC1 was read as PfHsp90 set2 -19.7, SKKanGAS inh 55.5*, CSC inhib 75.3*, FN deposit inh 5.9 and Rtt109 Vps75 -3.3.
For O=C(c1cccnc1)N1CC2(C1)[C@H](c1ccccc1)[C@@H](CO)N2Cc1ccccc1 the results were FN deposit inh -8.4.
`O=C(NNc1c2ccccc2nc2ccccc12)c1ccccc1O` gave PfHsp90 set2 13.3, SKKanGAS inh 43.4, CSC inhib inconclusive, FN deposit inh 11.1, Rtt109 Vps75 -3.1 and PglD DTNB -0.9.
Screening O=C(Cn1nc(-c2ccccc2)c2ccccc2c1=O)Nc1ccc(F)cc1 returned PfHsp90 set2 5.4, SKKanGAS inh 6.1, CSC inhib -14.0, FN deposit inh 8.0, Rtt109 Vps75 1.5 and PglD DTNB -0.5.
Screening CN1CCN(c2ccccc2NC(=O)c2ccc(-c3ccc(Cl)c(Cl)c3)o2)CC1 returned SKKanGAS inh 31.2, CSC inhib 89.8*, FN deposit inh -0.4, Rtt109 Vps75 -3.9 and PglD DTNB 1.9.
`O=C(C[C@@H]1CC[C@H]2[C@@H](COC[C@H](O)CN2Cc2ccccc2F)O1)NCc1ccccc1F` gave FN deposit inh -11.9 and PglD DTNB -1.1.
O=C(NC(Cc1c[nH]c2ccccc12)C(=O)N/N=C/c1cccc2ccccc12)c1cccs1 (centres undefined) was read as PfHsp90 set2 -24.6, SKKanGAS inh 60.3*, CSC inhib 15.1, FN deposit inh 0.0 and Rtt109 Vps75 5.8.
For C[C@@H]1CN([C@H](C)CO)C(=O)c2cc(NS(=O)(=O)c3cn(C)cn3)ccc2O[C@@H](C)CCCCO[C@H]1CN(C)CC1CCCCC1 the results were PglD DTNB -2.3.
Screening O=C(c1ccc(C#CC2(O)CCCCC2)cc1)N1CCN(C(c2ccccc2)c2ccccc2)CC1 returned SKKanGAS inh 33.7, CSC inhib 77.1*, Rtt109 Vps75 13.7 and PglD DTNB 0.7.
Screening Oc1c(CN2CCN(c3ccccc3)CC2)cc(Br)c2cccnc12 returned PfHsp90 set2 123.7*, SKKanGAS inh 90.5*, CSC inhib 113.9*, FN deposit inh 9.5, Rtt109 Vps75 9.5 and PglD DTNB -1.0.
O=C(CCl)c1ccc(Cc2ncc(C(F)(F)F)cc2Cl)s1 was read as SKKanGAS inh 54.5*, CSC inhib -15.7, Rtt109 Vps75 -3.3 and PglD DTNB -1.2.
CCOc1ccc(Nc2nc(N)c3ccccc3n2)cc1 was read as PfHsp90 set2 74.7, SKKanGAS inh 59.6*, FN deposit inh 3.3, Rtt109 Vps75 1.6 and PglD DTNB 0.5.
Screening O=[N+]([O-])c1ccc(C=Nc2ccc(Cl)c([N+](=O)[O-])c2)s1 returned PfHsp90 set2 106.3*, FN deposit inh 7.7 and Rtt109 Vps75 6.7.
For O=C(COc1ccc(Cl)cc1Cl)NC(=S)Nc1ccccc1C(=O)O the results were SKKanGAS inh 14.8 and CSC inhib -4.6.
Screening CC(C)=CCC/C(C)=C/Cc1c(O)ccc(C(=O)/C=C/c2ccc(O)cc2)c1O returned PfHsp90 set2 49.5, SKKanGAS inh 105.6*, CSC inhib 121.0*, FN deposit inh 2.2, Rtt109 Vps75 9.4 and PglD DTNB -0.2.
CC(C)C[C@H](NC(=O)c1nc[nH]c1C(=O)NCC(=O)OCc1ccccc1)C(=O)OCc1ccccc1 was read as PfHsp90 set2 -3.0, SKKanGAS inh 27.2, CSC inhib -1.8, FN deposit inh 10.0, Rtt109 Vps75 0.7 and PglD DTNB -1.0.
`COc1cc(C(=O)Nc2ccc(-c3nc4cc(C)ccc4o3)c(O)c2)cc(OC)c1OC` gave PfHsp90 set2 -5.6, SKKanGAS inh 103.3*, CSC inhib 72.1, Rtt109 Vps75 -19.6 and PglD DTNB 2.4.

Screening data as filed in PubChem BioAssay.
